According to the EternaBench riboswitch data:

Tested on: MS2 coat protein
Assay: apparent Kd, MS2 coat protein; higher = weaker binding; RNA-MaP array; FMN 200 µM where present
In short: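 The apparent Kd is reported as the median of filtered per-cluster binding-curve fits. To get these curves, designs transcribed by stalled E. coli RNA polymerase on Illumina sequencing-chip clusters were titrated with SNAP-549-labelled MS2 coat protein from 0.7 or 1.5 nM, doubling to 3 µM. Titrations were run without and then with constant ligand in 100 mM Tris-HCl pH 7.5, 80 mM KCl, 4 mM MgCl2, BSA, DTT, yeast tRNA and Tween-20, and green signal was normalised to red-channel RNA signal and control-cluster median Fmax.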

[1] = designed as: OFF switch for flavin mononucleotide, no ligand
[2] = ligand present: flavin mononucleotide, designed as: OFF switch for flavin mononucleotide
[3] = designed as: ON switch for flavin mononucleotide, no ligand
[4] = ligand present: flavin mononucleotide, designed as: ON switch for flavin mononucleotide

Sequence	apparent Kd [1]	apparent Kd [2]	apparent Kd [3]	apparent Kd [4]
GGCUCAUUGACAUUAAUGUGCAGACAGGAUAUCCACGGCGGUUCCUACAUGAGGAUCACCCAUGUGGAGAAGGGUCGCUAAUGG	14.4 nM	33 nM		
CUAUGAGCGAUAGGAUAUACUGAGAUUGAGUGGGUAGAAGGAUCGAUAGUGUAGAAGACAUGAGGAUCACCCAUGUUACGGGCC			188 nM	186 nM
GGAUCUUGGGUCAGGAUAUGCUGACAGCCAUGUCAGCAGAAGGGACAUGAGGAUCACCCAUGUGCUCGGUUUUG	10.3 nM	18.1 nM		
AAUACUACAGGAUAUACAUGGGUGAUCCUCAUGUCCCUUCUACAUGAGGAUCACCCAUGUAGAAGGGUAGUACA	13.4 nM	8.3 nM		
GUGGUCAGACAUGAGGAUCACCCAUGUGGAAUAAAUAAGGACAAGGAUAUGGAAUAUAGGAUAUACCAGAAGGUGUGGUUGGUG			70 nM	86 nM
GUGUGCUGAGGAUAUACAUAGGAAGAGAAGAGAAGAGAAGGACAUGAGGAUCACCCAUGUAGAAGGCAGAGUGU	28.2 nM	33.3 nM		
AGUCGGAGCAGAGGAUAUUACAUGAGGAUCACCCAUGUAUUAAAUGGAAGCUGGAAACAGCAAUGUAAGAAGGCUGCUCCGACA	62.4 nM	284 nM		
AUUAUUGACAUAGGAUAUUGUUACAUGAGGAUCACCCAUGUUAUUUGGGAAUUAGGAAUAUUUUACAAGAAGGAUGUUGUUACA			106 nM	72.5 nM
CGACAGUACACAGGAUAUCCUCGACUUUGUCGAGGAGAAGGGUGUAAACAUGAGGAUCACCCAUGUAUACUGUCGAAAUAUAAU			350 nM	38.7 nM
GCAUUGUAAGGAUAUACGUGCAAAGUUUUCGCUGUAAGUCGACAUGAGGAUCACCCAUGUAGAAGGUAUAUGGU	24 nM	24.1 nM		
GUAGCUAUCGGAGGAUAUUCAUACCGGAAACGGACAUGAGGAUCACCCAUGUGUCGAAAGCCUUGGGAGAAGGCCGAUAGCUAC			181 nM	59.2 nM
GUGAACCGUAGGUCGCUGGCUGCACAGGAUAUGAAGGCGUACAUGAGGAUCACCCAUGUUCCCUAUCAGAAGGGUGACAGGAAA			14.8 nM	8.85 nM
AUUGUAAUGUCAGGAUAUAUUAUUUUUUACAUAGUAGAAGGGAUAAUUAUACUCAUGUACAUGAGGAUCACCCAUGUUAAAUAU			58.8 nM	24.8 nM
UGACUAGUAAUGUAUCGAAAGAUCACAUGAGGAUCACCCAUGUAGGAUAUGAGCAGAAAAUCUGCUCAGAAGGACAUGCUAGUC	5.9 nM	7.36 nM		
UUGGACGUCCUAGGAUAUGUAGGAUAUUCCUACAUGAGGAUCACCCAUGUUGACAUGGAAGAAGGACAGAAGGACGAUGUCCAU			551 nM	71.3 nM
AUAUGUGUCGAGAAGGGCUCACGUAACGGAACAGCAGGAUAUCGACAUGAGGAUCACCCAUGUCGGAACGAACGGAUCUUUACU	7.22 nM	8.53 nM		
ACCGUGUCAGGAUAUCCUGCUGUGCGGAAUCUGUAUUCACGGGAGAAGGGACAUGAGGAUCACCCAUGUUUGAG	19.6 nM	18.6 nM		
UGGUACUAGGGAGGAUAUGGGAAGAUACAUGAGGAUCACCCAUGUUUAAGAAUGCCGAGAGGCAACUAGAAGGCGCUAGUACCU			710 nM	90.9 nM
AUAUCAUACCAAGGAUAUUUAGGACUUGUGUAGACAUGAGGAUCACCCAUGUGGCGUUAGUCACGGGAGAAGGUGGUAUGAUAU			83 nM	18.5 nM
UAUAUAUAGGCAGGAUAUACAUGUAUAUAUAAUAUAUUAUAUAUUAUUACAUGAGGAUCACCCAUGUAGAAGGGCCAUAUUAUA	41.3 nM	65.9 nM		
GCCUCACAUGAGGAUCACCCAUGUCAGGAUAUAGGAGACGGCAGAAAUUCUGCCGUCGCUAGAAGGGACUGGCA	44.2 nM	86.9 nM		
UACAGACAUGAGGAUCACCCAUGUGAGGAUAUUUCUGCUGGGAUCAGCCCAAUAUGCGAGAGAAGGCACUAGGG	133 nM	184 nM		
UGCGAGCAGAUCGUCCGCUCACAUGAGGAUCACCCAUGUAGGAGAAGGCGCCAUGAAGGCAGCGGCGAGGAUAUCCUCGUGGGC	78 nM	77.6 nM		
GUACUGCCCACAGAUAACUUAGCCAGAAGGGUCUACAUGAGGAUCACCCAUGUGGUCCAAAGUGGACAGGAUAUGGAAACGGUU	68.4 nM	40.9 nM		
CAGUUCUGAGGAUAUCCACCCUCCUACAUGAGGAUCACCCAUGUUUCCCUCUGGGCUUUCGGAGAAGGCAGUUAUC	52.5 nM	43.6 nM		
AAACUGUGAGGAUAUGGUGAGUAGUGCCUGAGCGCUGCUCACCAGAAGGCACAUGAGGAUCACCCAUGUAUAAC	24.8 nM	62.1 nM		
AUGGACGUCGUAGGAUAUGUAGGAUAUUCCUACAUGAGGAUCACCCAUGUUGACAUGGAAGAAGGACAGAAGGACGAUGUCCAU			199 nM	4.47 nM
UUUUAACAUGAGGAUCACCCAUGUGAGGAUAUCGAAAUUUAUAUUUAUAUUUAUAUAUCGAGAAGGCACAUUUU	128 nM	127 nM		
